Common to all, as to assay type: cell membranes
Test [1] deals with Serotonin 2 (5-HT2) receptor (Rattus norvegicus, UniProt P30994+P08909+P14842). Nature of the test: The concentration required to inhibit [3H]ketanserin binding to 5-hydroxytryptamine 2 receptor in rat brain membranes (in vitro). The essentials:
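Male Sprague-Dawley rat cortical membranes (0.15 mg/mL protein) in Tris-HCl pH 7.6 with BSA 2 mg/mL. Incubated 15 min at 37 °C with compound and [3H]ketanserin (final 0.4 nM). Nonspecific binding from 10⁻⁶ M methysergide. Filtration and scintillation counting. IC50 by nonlinear regression; mean of at least 2 runs, 6 concentrations in triplicate.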

The next test deals with D(2) dopamine receptor (Rattus norvegicus, UniProt P61169). Nature of the test: The concentration required to inhibit [3H]spiperone binding to dopamine receptor D2 in rat brain membranes (in vitro). In outline: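 Rat striatal membranes (0.05 mg/mL protein) in Tris-HCl with BSA 2 mg/mL, NaCl, cinanserin 10⁻⁶ M and compound. [3H]spiperone (final 0.05 nM) added after 5 min, incubation continued 40 min. Nonspecific binding from 10⁻⁶ M sulpiride. Filtration and scintillation counting.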

The target of test [2] is T1, Adrenergic receptor alpha-1 (Rattus norvegicus, UniProt P15823+P23944+P43140).
T1 sequence (P15823 whole entry): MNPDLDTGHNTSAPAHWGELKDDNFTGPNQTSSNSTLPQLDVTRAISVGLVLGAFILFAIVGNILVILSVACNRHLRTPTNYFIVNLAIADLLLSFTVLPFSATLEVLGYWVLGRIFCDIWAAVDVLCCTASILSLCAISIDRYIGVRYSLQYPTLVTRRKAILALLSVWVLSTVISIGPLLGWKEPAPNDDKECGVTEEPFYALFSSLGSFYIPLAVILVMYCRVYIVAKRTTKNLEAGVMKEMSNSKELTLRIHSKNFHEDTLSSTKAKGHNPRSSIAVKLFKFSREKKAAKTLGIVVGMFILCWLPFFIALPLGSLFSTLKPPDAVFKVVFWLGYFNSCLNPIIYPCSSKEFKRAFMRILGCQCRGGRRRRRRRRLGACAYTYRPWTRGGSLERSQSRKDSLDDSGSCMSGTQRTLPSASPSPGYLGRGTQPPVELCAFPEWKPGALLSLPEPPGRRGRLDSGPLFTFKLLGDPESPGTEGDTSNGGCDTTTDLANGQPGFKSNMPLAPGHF
T1 sequence (P23944 whole entry): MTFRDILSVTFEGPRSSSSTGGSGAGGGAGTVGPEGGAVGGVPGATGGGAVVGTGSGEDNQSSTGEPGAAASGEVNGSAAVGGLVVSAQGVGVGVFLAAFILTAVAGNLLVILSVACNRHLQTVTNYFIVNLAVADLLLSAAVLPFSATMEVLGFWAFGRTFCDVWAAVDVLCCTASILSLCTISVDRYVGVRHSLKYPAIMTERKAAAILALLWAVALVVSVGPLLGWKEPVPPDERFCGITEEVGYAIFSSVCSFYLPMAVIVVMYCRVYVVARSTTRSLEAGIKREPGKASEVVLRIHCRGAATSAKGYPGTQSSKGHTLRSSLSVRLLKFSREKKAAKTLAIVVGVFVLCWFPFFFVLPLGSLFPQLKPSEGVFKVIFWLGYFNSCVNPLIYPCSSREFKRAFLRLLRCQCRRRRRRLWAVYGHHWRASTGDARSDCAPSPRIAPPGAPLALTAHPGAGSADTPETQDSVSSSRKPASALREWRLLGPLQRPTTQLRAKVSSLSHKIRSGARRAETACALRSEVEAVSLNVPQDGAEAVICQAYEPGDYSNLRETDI
T1 sequence (P43140 whole entry): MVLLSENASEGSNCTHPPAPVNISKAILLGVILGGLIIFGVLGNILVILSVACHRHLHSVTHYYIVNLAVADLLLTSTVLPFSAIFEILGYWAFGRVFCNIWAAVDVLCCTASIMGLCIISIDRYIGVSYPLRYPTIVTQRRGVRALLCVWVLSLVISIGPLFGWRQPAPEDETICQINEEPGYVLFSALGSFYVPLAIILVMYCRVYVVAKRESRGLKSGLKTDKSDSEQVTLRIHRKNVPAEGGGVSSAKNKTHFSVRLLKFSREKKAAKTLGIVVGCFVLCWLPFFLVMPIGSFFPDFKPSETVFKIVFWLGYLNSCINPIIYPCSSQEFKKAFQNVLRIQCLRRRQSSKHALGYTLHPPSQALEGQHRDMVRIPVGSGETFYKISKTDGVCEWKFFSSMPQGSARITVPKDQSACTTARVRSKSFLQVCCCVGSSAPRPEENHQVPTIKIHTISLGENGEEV
As to the kind of experiment: The concentration required to inhibit [3H]prazosin binding to Alpha-1 adrenergic receptor in rat brain membranes was measured (in vitro).

Broadly, the IC50 is the concentration that inhibits the measured activity by half. Lower therefore signals greater potency in that assay.

Chain of D(2) dopamine receptor (P61169 whole entry): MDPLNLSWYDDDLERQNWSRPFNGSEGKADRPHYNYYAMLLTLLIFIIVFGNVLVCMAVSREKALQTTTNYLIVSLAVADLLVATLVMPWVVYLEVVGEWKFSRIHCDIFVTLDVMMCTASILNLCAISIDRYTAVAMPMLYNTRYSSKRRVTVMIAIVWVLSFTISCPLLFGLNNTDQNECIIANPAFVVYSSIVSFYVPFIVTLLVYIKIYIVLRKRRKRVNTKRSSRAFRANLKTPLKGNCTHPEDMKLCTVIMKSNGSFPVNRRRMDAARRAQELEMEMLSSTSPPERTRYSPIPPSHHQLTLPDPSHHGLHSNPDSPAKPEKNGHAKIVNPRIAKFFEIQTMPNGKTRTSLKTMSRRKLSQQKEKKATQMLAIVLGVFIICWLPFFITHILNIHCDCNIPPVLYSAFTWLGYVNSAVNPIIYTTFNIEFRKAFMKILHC

`O=S1(=O)c2cccc3cccc(c23)N1CCCN1CCN(c2ccc(C(F)(F)F)cc2)CC1`: the figures for the IC50 (in test [1]; at D(2) dopamine receptor; in test [2]) were 0.275 µM, above 1 µM and above 1 µM, respectively.
`CS(=O)(=O)N(CCCN1CC=C(c2ccccc2)CC1)c1cccc2ccccc12`: the IC50 in test [1] stood at 0.0051 µM; at D(2) dopamine receptor, 0.275 µM; in test [2] it was 0.075 µM.
On the same counts, the results for `O=S1(=O)c2cccc3cccc(c23)N1CCCN1CCC(n2c(O)nc3ccccc32)CC1` are 0.007 µM, 0.046 µM and below 0.01 µM.
On the same counts, the results for `O=S1(=O)c2cccc3cccc(c23)N1CCCN1CCN(c2cccc(F)c2)CC1` are 0.018 µM, above 1 µM and 0.688 µM.
As for `O=S1(=O)N=C(N2CCN(CCCN3c4cccc5cccc(c45)S3(=O)=O)CC2)c2ccccc21`, the IC50 is 0.24 µM in test [1], above 1 µM on D(2) dopamine receptor and 0.181 µM in test [2].
On the same counts, the results for `O=S1(=O)c2cccc3cccc(c23)N1CCCN1CCN(c2ccccn2)CC1` are 0.0063 µM, above 1 µM and 0.269 µM.
For `O=[N+]([O-])c1ccc(N2CCN(CCCN3c4cccc5cccc(c45)S3(=O)=O)CC2)cc1`, in that order: 0.025 µM, above 1 µM and above 1 µM.
On the same counts, the results for `O=S1(=O)c2cccc3cccc(c23)N1CCCN1CCN(c2ccccc2)CC1` are 0.0026 µM, above 1 µM and 0.141 µM.
`O=S1(=O)c2cccc3cccc(c23)N1CCCN1CCN(c2ccc(O)cc2)CC1`: the IC50 came out at 0.0003 µM in test [1], 0.508 µM on D(2) dopamine receptor and 0.11 µM in test [2].
As to `O=S1(=O)c2ccccc2-c2ccccc2N1CCCN1CC=C(c2ccccc2)CC1`, the figures for the IC50 (in test [1]; on D(2) dopamine receptor; in test [2]) were 0.01 µM, 0.11 µM and 0.01 µM, respectively.
As for `O=S1(=O)c2cccc3cccc(c23)N1CCCN1CCC(c2ccccc2)CC1`, the IC50 in test [1] came to 0.0002 µM; on D(2) dopamine receptor, 0.385 µM; in test [2], 0.027 µM.
Turning to `CN(CCCN1CC=C(c2ccccc2)CC1)S(=O)(=O)c1cccc2ccccc12`, the IC50 in test [1] was above 0.1 µM.
As for `O=C(c1ccc(F)cc1)C1CCN(CCCN2c3cccc4cccc(c34)S2(=O)=O)CC1`, the figures for the IC50 (in test [1]; at D(2) dopamine receptor; in test [2]) were 0.0001 µM, 0.041 µM and 0.0079 µM, respectively.
For `O=C1c2cccc3cccc(c23)N1CCCN1CC=C(c2ccccc2)CC1`, in that order: 0.0098 µM, above 0.1 µM and 0.58 µM.
On the same counts, the results for `O=S1(=O)c2cccc3cccc(c23)N1CCCN1CCN(c2ncccn2)CC1` are 0.032 µM, above 1 µM and above 1 µM.
On the same counts, the results for `Cc1ccc(N2CCN(CCCN3c4cccc5cccc(c45)S3(=O)=O)CC2)cc1` are 0.004 µM, above 1 µM and 0.7 µM.
Consider `O=S1(=O)c2cccc3cccc(c23)N1CCCN1CC=C(c2ccccc2)CC1`, for which the concentration for half-maximal inhibition (IC50) in test [1] came out at 0.001 µM; at D(2) dopamine receptor it was 1 µM; in test [2] it was 0.192 µM.
On the same counts, the results for `O=S1(=O)c2cccc3cccc(c23)N1CCCN1CCC(=C(c2ccc(F)cc2)c2ccc(F)cc2)CC1` are 0.011 µM, 0.603 µM and 0.05 µM.
On the same counts, the results for `O=S1(=O)c2cccc3cccc(c23)N1CCCN1CCN(c2nc3ccccc3s2)CC1` are 0.54 µM, above 1 µM and above 1 µM.
On the same counts, the results for `O=S1(=O)c2cccc3cccc(c23)N1CCCN1CCN(c2ccccc2F)CC1` are 0.003 µM, above 1 µM and 0.052 µM.
Turning to `COc1ccc(N2CCN(CCCN3c4cccc5cccc(c45)S3(=O)=O)CC2)cc1`, the IC50 in test [1] was 0.025 µM; at D(2) dopamine receptor, above 1 µM; in test [2], above 1 µM.
For `O=S1(=O)c2cccc3cccc(c23)N1CCCN1CCN(c2ccc(Br)cc2)CC1`, the figures for the IC50 (in test [1]; on D(2) dopamine receptor; in test [2]) were 0.007 µM, above 1 µM and above 1 µM, respectively.
As to `O=S1(=O)c2cccc3cccc(c23)N1CCCN1CCN(c2noc3ccccc23)CC1`, the IC50 in test [1] was 0.0023 µM; at D(2) dopamine receptor, 0.99 µM; in test [2] it was 0.144 µM.
As to `CCOC(=O)c1ccc(N2CCN(CCCN3c4cccc5cccc(c45)S3(=O)=O)CC2)cc1`, the IC50 in test [1] was 0.2 µM; at D(2) dopamine receptor, above 1 µM; in test [2], above 1 µM.
Take `O=S1(=O)c2cccc3cccc(c23)N1CCN1CCN(c2ccc(F)cc2)CC1`: the IC50 in test [1] was 0.001 µM; in test [2] it was 0.064 µM.
As to `O=S1(=O)c2cccc3cccc(c23)N1CCCN1CCN(c2nsc3ccccc23)CC1`, the IC50 in test [1] is 0.0004 µM; at D(2) dopamine receptor it was 0.473 µM; in test [2], 0.075 µM.
For `O=S1(=O)c2cccc3cccc(c23)N1CCN1CC=C(c2ccccc2)CC1`, the IC50 in test [1] is 0.0063 µM; at D(2) dopamine receptor it was above 0.1 µM; in test [2] it was 0.098 µM.
With `O=S(=O)(c1ccccc1)N(CCCN1CC=C(c2ccccc2)CC1)c1ccccc1`, the values for the IC50 (in test [1]; on D(2) dopamine receptor; in test [2]) were 0.01 µM, 0.08 µM and 0.035 µM, respectively.
On the same counts, the results for `O=S1(=O)c2cccc3cccc(c23)N1CCCCN1CC=C(c2ccccc2)CC1` are 0.0021 µM, 0.055 µM and 0.0078 µM.
For `O=S1(=O)c2cccc3cccc(c23)N1CCCN1CCN(c2ccc(Cl)cc2)CC1`, in that order: 0.005 µM, above 1 µM and above 1 µM.

Values taken from ChEMBL document CHEMBL1125181, “Naphthosultam derivatives: a new class of potent and selective 5-HT2 antagonists” (J Med Chem, 1991).
